Test results from PubChem BioAssay.
Results filed as inconclusive are left out.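 Rule for the calls, unless noted: active = growth inhibition above 25% in both replicates, a cutoff set 3 SD above the mean; inconclusive = above 25% in only one replicate; inactive = the rest.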

How the values were obtained:
[1] = S. cerevisiae growth inhibition in permissive medium (OD615), pilot counter-assay for S. cerevisiae lifespan shortening project, permissive growth control (AID 705); conditions: OD615, 24 h, at 10 µM, active compounds read high
Summary of the method: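 Material: engineered DeaD yeast; Compound: one dose 10 µM, DMSO 0.25% final; Detection: absorbance (optical density) at 615 nm; Buffer or medium: permissive raffinose/galactose medium; Timing: 24 h exposure, 30 °C.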

[2] = S. cerevisiae growth inhibition in restrictive medium, OD615, pilot screen, restrictive growth control, yeast lifespan reduction project (AID 706;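 active = growth inhibition above a set limit, 3 SD over mean compound inhibition, in both replicates, cut at about 43% in these data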;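 note: modified DeaD lifespan yeast strain shifted to restrictive glucose medium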); conditions: OD615, 48 h, at 10 µM, active compounds read high
Summary of the method: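 Buffer or medium: restrictive glucose medium (CSMM-D); test system: modified S. cerevisiae; doses: single dose of 10 µM compound final, 0.25% DMSO; schedule: 48 h compound exposure at 30 °C; detection: absorbance (optical density) measured at 615 nm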

[3] = doxorubicin toxicity protection in MRP-1 cells – H69AR cells, CellTiter-Glo, duplicate, MRP-1 activator project, pilot screen (AID 807;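 active = viability increase at or above a cutoff of the median across tested compounds plus 3 SD, cut at about 8.5% in these data, passing the limit was not always enough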;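 note: compound pretreatment 18-22 h then 72 h combined with doxorubicin; 0% = doxorubicin alone and 100% = vehicle without doxorubicin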); conditions: H69AR viability with doxorubicin, CellTiter-Glo luminescence; at 10 µM; active compounds read high
[4] = viability of HCT116 without oncogenic beta-catenin – human colon tumor cells, pilot screen (AID 823;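 active = cell viability at or below a set limit in both duplicate runs, the limit being the all-compound median minus 4 SD, cut at about 23% in these data, passing the limit was not always enough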;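 note: 0% = wells killed by 20 µM Hyamine and 100% = untreated DMSO cell wells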); conditions: HCT116 beta-catenin knockout viability, CellTiter-Glo, 60 h; at 10 µM; active compounds read low
[5] = viability of PTEN-null HCT116 cells – cell-based, HCT116 clonal line, CellTiter-Glo, pilot screen (AID 824;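 active = viability at or below 27.92% in each of two runs, the all-compound median minus 4 SD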;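 note: 0% = 20 µM Hyamine control and 100% = vehicle cell control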); conditions: HCT116 PTEN-deleted viability, 60 h, at 10 µM, active compounds read low
[6] = RAM pathway blockade in budding yeast – dse1pr::URA3 reporter, 5-FOA selection, pilot screen (AID 869;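 active = inhibition over a set limit, the all-compound mean plus 3 SD, in both replicate runs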;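 note: 0% = DMSO wells with no growth and 100% = 10 µM 1-NA-PP1 with full growth; RAM network block rescues cells from 5-FOA so hits raise OD615 growth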); conditions: S. cerevisiae dse1pr::URA3 5-FOA growth, OD615, 2 d; at 10 µM; active compounds read high; strain carries analog-sensitive mutant Cbk1 kinase
[7] = RAM signaling pathway blockade in yeast – S. cerevisiae, Pdr1DBD-CYC8 efflux-inhibited sensitized strain, primary screen (AID 1298;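 active = RAM network inhibition above 8.4% in each of two replicates, 3 SD over the compound average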;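 note: 0% = DMSO untreated cells without growth and 100% = 10 µM 1-NA-PP1 full growth; higher means more yeast growth rescued from 5-FOA killing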); conditions: S. cerevisiae cbk1-as DSE1-URA3 strain, 5-FOA growth OD615, 2 d; at 50 µM; active compounds read high

CC1(C)CC(=O)C(C=NCc2cccnc2)=C(O)C1
inactive: growth inhibition [1] -10.7% | growth inhibition [2] -17.6% | viability increase [3] 0.64% | viability [4] 92.8% | viability [5] 98.8% | inhibition [6] 0.7% | RAM network inhibition [7] 4.76%

O=C1C2CCCN2C(c2cccc(F)c2)N1c1cccc(Cl)c1 (centres undefined)
inactive: growth inhibition [1] -10.5% | growth inhibition [2] 1.77% | viability increase [3] -0.22% | viability [4] 108% | viability [5] 99% | inhibition [6] 0.56% | RAM network inhibition [7] -0.05%

COc1ccc(N2CCN(c3cc(=O)n(Cc4ccc(F)cc4)c(=O)[nH]3)CC2)cc1
inactive: growth inhibition [1] -4.88% | growth inhibition [2] 1.23% | viability increase [3] -2.97% | viability [4] 92.9% | viability [5] 86.3% | inhibition [6] 0.215% | RAM network inhibition [7] 9.17%

CC(CNC(=O)C1CCCCC1)NC(=O)C1CCCCC1 (centres undefined)
inactive: growth inhibition [1] -7.69% | growth inhibition [2] -6.86% | viability increase [3] 0.64% | viability [4] 89.6% | viability [5] 92.5% | inhibition [6] 0.08% | RAM network inhibition [7] 4%

CC(=O)c1ccc(OCC(O)Cn2nnc3ccccc32)cc1 (centres undefined)
inactive: growth inhibition [1] -15.7% | growth inhibition [2] -1.76% | viability increase [3] 0.2% | viability [4] 87.6% | viability [5] 97.9% | inhibition [6] 0.455% | RAM network inhibition [7] 7.79%

O=C(NCCO)c1ccc(-c2nnc(N3CCOCC3)c3ccccc23)cc1
inactive: growth inhibition [1] -8.54% | growth inhibition [2] -14.4% | viability increase [3] 0.15% | viability [4] 89.1% | viability [5] 89.6% | inhibition [6] 0.425% | RAM network inhibition [7] 3.24%

CN(Cc1ccccc1)C(=O)CCC(=O)N(C)Cc1ccccc1
inactive: growth inhibition [1] -1.99% | growth inhibition [2] 4.61% | viability increase [3] -0.27% | viability [4] 103% | viability [5] 90.2% | inhibition [6] 0.97% | RAM network inhibition [7] -0.11%

O=C(C1=C(O)C(=O)N(CCN2CCOCC2)C1c1ccncc1)c1ccco1 (centres undefined)
inactive: growth inhibition [1] -15.4% | growth inhibition [2] 2.89% | viability increase [3] -3.57% | viability [4] 98.3% | viability [5] 93.2% | inhibition [6] 2.35% | RAM network inhibition [7] 2.42%

O=C(CC1Sc2ccccc2NC1=O)Nc1cccc(C(=O)O)c1 (centres undefined)
inactive: growth inhibition [1] 0.01% | growth inhibition [2] 8.77% | viability increase [3] -0.43% | viability [4] 101% | viability [5] 87% | inhibition [6] 1.14% | RAM network inhibition [7] 4.51%

Cc1sc2nc(SC(C)C)nc(N)c2c1C
inactive: growth inhibition [1] 6.53% | growth inhibition [2] 7.72% | viability increase [3] 0.28% | viability [4] 103% | viability [5] 104% | inhibition [6] 1.69% | RAM network inhibition [7] 4.8%

CC(=O)OC(/C(O)=C(\C#N)c1nc2ccccc2[nH]1)c1ccccc1 (centres undefined)
inactive: growth inhibition [1] 0.55% | growth inhibition [2] 3.63% | viability increase [3] -0.98% | viability [4] 59.6% | viability [5] 54.3% | inhibition [6] 1.63% | RAM network inhibition [7] 3.42%

COc1cc2c(cc1OC)C(C(=O)Nc1ccc3c(c1)OCCO3)C(c1cccnc1)N(C)C2=O (centres undefined)
inactive: growth inhibition [1] -4.64% | growth inhibition [2] -22.9% | viability increase [3] -6.9% | viability [4] 85.6% | viability [5] 87.9% | inhibition [6] 1.38% | RAM network inhibition [7] -0.57%

CC(Oc1ccc(Cl)cc1Cl)C(=O)NCCCN1CCOCC1 (centres undefined)
inactive: growth inhibition [1] -8.88% | growth inhibition [2] -10.2% | viability increase [3] 0.14% | viability [4] 96% | viability [5] 95% | inhibition [6] -0.36% | RAM network inhibition [7] 0.47%

CCOC(=O)c1cc2c(=O)n3ccccc3nc2n(CCOC)c1=NC(=O)C(C)(C)C
inactive: growth inhibition [1] -6.44% | growth inhibition [2] -18.2% | viability increase [3] -3.78% | viability [4] 93.6% | viability [5] 96.9% | inhibition [6] -0.545% | RAM network inhibition [7] 5.12%

CCCN1C(=O)c2cc(C(=O)NCCc3cccc(C)c3)ccc2C1O (centres undefined)
inactive: growth inhibition [1] -2.76% | growth inhibition [2] 1.97% | viability increase [3] -3.1% | viability [4] 104% | viability [5] 104% | inhibition [6] 0.08% | RAM network inhibition [7] 1.65%

COc1ccc2c(Cl)c(-c3nnc(SCC(N)=O)n3C)sc2c1
inactive: growth inhibition [1] -2.31% | growth inhibition [2] 11.7% | viability increase [3] -2.99% | viability [4] 106% | viability [5] 94% | inhibition [6] 1.43% | RAM network inhibition [7] 0.69%

COc1ccccc1-c1nnc(NC(=O)c2ccccc2F)o1
inactive: growth inhibition [1] -16.6% | growth inhibition [2] -17.1% | viability increase [3] -5.55% | viability [4] 88.3% | viability [5] 89.7% | inhibition [6] 1.22% | RAM network inhibition [7] 0.16%

Cc1cc(CN2C(=O)c3ccccc3C2=O)cc(N2CCOCC2)c1
inactive: growth inhibition [1] -9.23% | growth inhibition [2] -10.3% | viability increase [3] -2.19% | viability [4] 95% | viability [5] 87.7% | inhibition [6] 0.76% | RAM network inhibition [7] 1.4%

COc1ccc(-c2oc(/N=C/N3CCOCC3)c(C#N)c2-c2ccc(OC)cc2)cc1
inactive: growth inhibition [1] -10.1% | growth inhibition [2] -18.7% | viability increase [3] -0.81% | viability [4] 88.6% | viability [5] 83.4% | inhibition [6] 2.25% | RAM network inhibition [7] 2.33%

COc1ccccc1-c1cc(C(=O)N2CCCCC2)no1
inactive: growth inhibition [1] -6.35% | growth inhibition [2] 11.2% | viability increase [3] -0.55% | viability [4] 103% | viability [5] 93.2% | inhibition [6] 2.1% | RAM network inhibition [7] 4.18%

O=C(Cn1cc2c(n1)CCCCC2)N1CCCCC1
inactive: growth inhibition [1] -4.8% | growth inhibition [2] -5.9% | viability increase [3] -0.82% | viability [4] 98.5% | viability [5] 92.4% | inhibition [6] 1.23% | RAM network inhibition [7] -2.24%

CCCCOc1ccc(CN2CCC(O)CC2)cc1
inactive: growth inhibition [1] -18.6% | growth inhibition [2] -6.13% | viability increase [3] -0.47% | viability [4] 90.9% | viability [5] 100% | inhibition [6] 1.06% | RAM network inhibition [7] 2.2%

O=C1NC(c2cccs2)C(C(=O)c2ccccc2)C(O)(C(F)(F)F)N1 (centres undefined)
inactive: growth inhibition [1] -0.14% | growth inhibition [2] -7.88% | viability increase [3] -0.03% | viability [4] 94.8% | viability [5] 90.4% | inhibition [6] 0.61% | RAM network inhibition [7] 0.87%

O=C(O)CSCCc1ccccn1
inactive: growth inhibition [1] 4.38% | growth inhibition [2] 11.1% | viability increase [3] -0.02% | viability [4] 98.3% | viability [5] 99.6% | inhibition [6] 1.27% | RAM network inhibition [7] 4.45%

Cn1nnnc1SCC(=O)Nc1ccc(N2CCOCC2)cc1
inactive: growth inhibition [1] -4.58% | growth inhibition [2] 7.83% | viability increase [3] -1.01% | viability [4] 95.8% | viability [5] 97.5% | inhibition [6] 0.97% | RAM network inhibition [7] 0.68%

Cc1cccc(CCNC(=O)C2CCC(CNc3c(N4CCCC4)c(=O)c3=O)CC2)c1 (centres undefined)
inactive: growth inhibition [1] -6.65% | growth inhibition [2] -3.19% | viability increase [3] -1.92% | viability [4] 99.4% | viability [5] 91.2% | inhibition [6] 1.26% | RAM network inhibition [7] 4.72%

C=CCn1c(NCc2cc(C)ccc2O)nc2ccccc21
inactive: growth inhibition [1] -18.2% | growth inhibition [2] -17.9% | viability increase [3] -2.74% | viability [4] 82.8% | viability [5] 70.6% | inhibition [6] -0.74% | RAM network inhibition [7] 2.04%

Cc1cc2cc(CNC(=O)c3ccc(Br)o3)ccc2[nH]1
inactive: growth inhibition [1] -6.49% | growth inhibition [2] -9.17% | viability increase [3] -1.33% | viability [4] 86.5% | viability [5] 85.1% | inhibition [6] 3.64% | RAM network inhibition [7] 8.22%

CC(=Nc1ccc(C)c(C)c1)C1=C(O)CSC1=O
inactive: growth inhibition [1] 1.08% | growth inhibition [2] -8.17% | viability increase [3] -2.54% | viability [4] 98.1% | viability [5] 90.3% | inhibition [6] 1.67% | RAM network inhibition [7] 4.33%

Cc1[nH]c2ccccc2c1SCCN
inactive: growth inhibition [1] -9.76% | growth inhibition [2] -12.4% | viability increase [3] -5.96% | viability [4] 73.9% | viability [5] 62.9% | inhibition [6] 2.34% | RAM network inhibition [7] 1.7%

O=C(O)c1ccccc1C(=O)NCc1ccccc1
inactive: growth inhibition [1] -7.18% | growth inhibition [2] -15.6% | viability increase [3] 1.13% | viability [4] 99.3% | viability [5] 100% | inhibition [6] 0.27% | RAM network inhibition [7] 1.13%

O=C(c1c(Cl)nc2sccn12)N1CCCc2ccccc21
inactive: growth inhibition [1] -2.11% | growth inhibition [2] -6.31% | viability increase [3] -0.71% | viability [4] 100% | viability [5] 98.2% | inhibition [6] 2.37% | RAM network inhibition [7] 1.4%

CCCn1c(CN2CCCCC2C)nc2c1c(=O)n(C)c(=O)n2C (centres undefined)
inactive: growth inhibition [1] -7.96% | growth inhibition [2] -3.75% | viability increase [3] -0.39% | viability [4] 88.7% | viability [5] 83.9% | inhibition [6] 1.64% | RAM network inhibition [7] 8.45%

CCOc1ccc(Nc2ncnc(N)n2)cc1
inactive: growth inhibition [1] -16% | growth inhibition [2] -1.21% | viability increase [3] 0.15% | viability [4] 97.4% | viability [5] 102% | inhibition [6] 0.055% | RAM network inhibition [7] 1.11%

CCOC(=O)CNC(=O)CSc1nc2sc(C)c(C)c2c(=O)n1C
inactive: growth inhibition [1] -0.13% | growth inhibition [2] 34.3% | viability increase [3] -3.44% | viability [4] 98.4% | viability [5] 97.6% | inhibition [6] 3.61% | RAM network inhibition [7] 5.94%

CC(C)OC(=O)c1nnc(Cc2ccc(Cl)cc2)o1
inactive: growth inhibition [1] -6.46% | growth inhibition [2] 9.87% | viability increase [3] 0.7% | viability [4] 102% | viability [5] 102% | inhibition [6] -0.06% | RAM network inhibition [7] 1.93%

COc1cccc(C2c3c(oc4cc(C)c(C)cc4c3=O)C(=O)N2CCCN(C)C)c1 (centres undefined)
inactive: growth inhibition [1] -8.88% | growth inhibition [2] 0.12% | viability increase [3] -3.94% | viability [4] 93.6% | viability [5] 94.6% | inhibition [6] 0.885% | RAM network inhibition [7] 1.83%
